# Screening results (PubChem BioAssay)
# VIM-2 inh = inhibitors of Pseudomonas aeruginosa VIM-2 metallo-beta-lactamase. purified VIM-2, nitrocefin hydrolysis, epi-absorbance fluorescence. inhibition, % at 5.6 µM. actives 0.89% (n = 290,000). AID 1527;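 active = inhibition above the mean of all tested compounds plus 3 SD, cutoff set per screening run, cut at about 7.5% in these data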;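 note: red hydrolysis product quenches plate fluorescence so inhibitors raise well fluorescence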
# Runt-SMMHC FRET = Runt domain-CBFb-SMMHC interaction inhibition | Cerulean-Runt/Venus-CBFb-SMMHC FRET ratio 530/480, 1 h | inhibition, % at 20 µM | actives 0.74% (n = 220,000);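 active = mean inhibition across duplicate retests at 20 µM reaching about 50%, limit read from the data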;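 note: inhibitors lower the FRET ratio by blocking Runt binding to CBFb-SMMHC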
# Runt-CBFb FRET = blocks binding of human RUNX1 Runt domain to CBFb | Cerulean-Runt/Venus-CBFb FRET ratio 530/480, 1 h | inhibition, % at 20 µM | actives 0.46% (n = 220,000) | AID 1496;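 active = inhibition over about 50% at 20 µM in the single-dose screen, limit read from the data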
#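 Assay system: Cerulean-tagged RUNX1 Runt domain (FRET donor) fusion protein / Amount: 100 nM each of Venus-CBFb and Cerulean-Runt domain / Medium: Tris buffer pH 7.5 with salts and BSA / Also added: Venus-CBFb 100 nM / Schedule: 1 h complex formation plus 1 h compound treatment, room temperature / Signal: FRET fluorescence / Read-out: loss of energy transfer signal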
# RanGTP-Impb inh = inhibitors of RanGTP-importin-beta interaction, primary screen, biochemical, FRET, CFP-Ran, YFP-importin-beta, homogeneous | AID 2216 | cell-free CFP-Ran/YFP-importin-beta FRET ratio | actives 1.1% (n = 300,000) | inhibition, % (no concentration beside the values);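 active = more than half of the replicate wells show a fall in the fluorescence ratio signal beyond about 16%, limit read from the data, passing the limit was not always enough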
# IMP-1 inh-1 = blocks Pseudomonas aeruginosa IMP-1 metallo-beta-lactamase | purified IMP-1, nitrocefin hydrolysis, epi-absorbance fluorescence | inhibition, % at 5.6 µM | actives 0.45% (n = 290,000) | AID 1556;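 active = inhibition above the mean plus 3 SD of all compounds in the same screening run, cut at about 4.5% in these data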
#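 Test system: recombinant IMP-1 enzyme, purified / Medium: HEPES buffer pH 7.1 with ZnSO4 and Brij 35 / Doses: single dose, 5.6 µM / Times: 25 °C, 15 min preincubation, 25 min reaction / Detection: Epi-absorbance via hydrolysed-nitrocefin quenching of white-plate fluorescence, 480/530 nm, EDTA stop / Evaluation: percent inhibition from optical density relative to buffer-blank wells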
# IMP-1 inh-2 = selectivity counter-screen for VIM-2 inhibitors: IMP-1 metallo-beta-lactamase inhibitors. shares compounds with VIM-2 inh. purified IMP-1, nitrocefin hydrolysis, epi-absorbance fluorescence. inhibition, % at 5.6 µM. 1,300 tested, under 10 active; call rule not given here
# VIM-2 FRET inh = inhibits VIM-2 in FRET assay to exclude epi-absorbance artifacts; shares compounds with VIM-2 inh; AID 1857; purified VIM-2, CCF2 FRET substrate hydrolysis; inhibition, % at 5.6 µM; actives 23% (n = 1,300);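 active = inhibition above the mean of all tested compounds plus 3 SD, cut at about 19% in these data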
# TEM-1 counter = selectivity counter-screen for VIM-2 inhibitors: E. coli TEM-1 inhibitors; Purified TEM-1, nitrocefin hydrolysis, epi-absorbance fluorescence; actives 3% (n = 1,300); AID 1866; shares compounds with VIM-2 inh; inhibition, % at 5.6 µM;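 active = inhibition above that campaign's mean inhibition plus 3 SD, cut at about 0.46% in these data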
# Target sequence (P62593 whole entry, looked up): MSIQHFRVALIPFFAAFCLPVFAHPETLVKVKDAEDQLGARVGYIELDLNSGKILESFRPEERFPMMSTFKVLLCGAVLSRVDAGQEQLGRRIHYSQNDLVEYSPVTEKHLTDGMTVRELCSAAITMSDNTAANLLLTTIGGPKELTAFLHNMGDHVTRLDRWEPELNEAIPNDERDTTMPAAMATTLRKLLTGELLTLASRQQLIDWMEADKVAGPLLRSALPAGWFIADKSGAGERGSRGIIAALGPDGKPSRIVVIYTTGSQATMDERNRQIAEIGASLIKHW
# VIM-2 confirm 2 = confirmation of P. aeruginosa VIM-2 metallo-beta-lactamase inhibitors. purified VIM-2, nitrocefin hydrolysis, epi-absorbance. AID 2187. actives 96% (n = 1,300). shares compounds with VIM-2 inh. inhibition, % at 5.6 µM;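 active = inhibition of the VIM-2 beta-lactamase enzyme above about 11% from the earlier first-round screen, limit read from the data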
# Numbers stand for hits; - = inactive; ? = inconclusive; . = not tested or not shown. Only some compounds are listed: those with a hit (about 2.6% of all), similar ones and a draw of the others.
SMILES,VIM-2 inh,Runt-SMMHC FRET,Runt-CBFb FRET,RanGTP-Impb inh,IMP-1 inh-1,IMP-1 inh-2,VIM-2 FRET inh,TEM-1 counter,VIM-2 confirm 2
COC(=O)C(C#N)c1nc2ccccc2nc1N1CCN(Cc2ccc3c(c2)OCO3)CC1 (stereo not given),.,-,-,-,.,.,.,.,.
CCN1CCN(C(=O)C2CCC(=O)N(Cc3cccc(C(F)(F)F)c3)C2)CC1 (stereo not given),27,.,.,-,-,-,-,-,-
CCn1ncc(C2=NOC(C(=O)Nc3cccc(O)c3)C2)c1C (stereo not given),-,-,-,?,-,.,.,.,.
Cc1ccc(-c2cn3c(=S)[nH]nc3s2)cc1,45,-,-,-,-,-,69,-,54
CCOC(=O)c1cnc2c(C)c(Cl)ccc2c1NCCCN1CCOCC1,16,.,.,-,-,-,-,-,25
O=C(CSc1nnc(NC(=O)c2cc(Br)ccc2Cl)s1)NCC1CCCO1 (stereo not given),25,.,.,-,-,-,48,-,33
CCCc1cc(=O)oc2cc(OCC(=O)NCc3ccccn3)ccc12,-,.,.,-,-,.,.,.,.
Oc1ccc(C2=Nn3c(nnc3-c3ccco3)SC2)cc1O,16,-,-,-,-,-,-,-,28
CC(C)c1ccc(NC2CCCN(C(=O)c3cnsn3)C2)cc1 (stereo not given),-,.,.,-,-,.,.,.,.
C[C@]12C=CC(=O)C=C1CC[C@@H]1[C@@H]2[C@@H](O)C[C@@]2(C)[C@H]1CC[C@]2(O)C(=O)CO,-,.,.,-,-,.,.,.,.
CCOc1ccc(CN(C)C(=O)CCN2C(=O)c3ccccc3C2=O)cc1OC,-,.,.,-,-,.,.,.,.
CCN(CC)CCN(C(=O)CCS(=O)(=O)c1ccccc1)c1nc2c(C)cc(C)cc2s1,-,.,.,-,-,.,.,.,.
O=c1cc(N2CCC3(CC2)OCCO3)[nH]c(=O)n1C1CCCCC1,-,-,-,-,-,.,.,.,.
COc1ccc(CCn2c(=N)c(C(=O)NCCN3CCOCC3)cc3c(=O)n4cccc(C)c4nc32)cc1OC,19.4,.,.,-,-,-,-,-,27.1
CC1CCN(CCCNC(=O)c2cc3c(Cl)nc4ccccc4c3s2)CC1,23.2,-,-,?,-,-,-,-,32.4
O=C(c1ccc(N2CCNCC2)cc1)c1cccnc1,16,-,-,-,-,-,-,-,43
Cc1c(C#N)c2ccccc2n1CC(=O)NCC1CCCO1 (stereo not given),-,-,-,-,-,.,.,.,.
CC(=O)N1CC2(C)CN(C(C)=O)CC(C)(C1)C2,-,-,-,-,-,.,.,.,.
NC(=O)SCC(=O)Nc1ccccc1C(=O)O,13,-,-,-,-,-,50,-,31
Cc1nc2ncccn2c1-c1csc(Nc2ccc(O)cc2)n1,17,-,-,-,-,-,-,-,28
CC(=O)n1nc(-c2ccccc2)nc1NCc1ccc(N(C)C)cc1,-,-,-,-,-,.,.,.,.
Cc1cc(NCCCOC(C)C)n2c(nc3ccccc32)c1C#N,30,.,.,26,-,-,-,-,37
CN1CCN(c2ccc(NC(=O)COc3ccccc3Cl)cc2)CC1,20,-,-,-,-,-,-,-,40
CCCC(=O)Nc1nnc(SCC(=O)NCc2cccs2)s1,20,-,.,-,-,-,44,-,33
Cc1nn2c3ccccc3nc2c2ccccc12,13,-,-,-,-,-,-,-,27
SMILES,VIM-2 inh,Runt-SMMHC FRET,Runt-CBFb FRET,RanGTP-Impb inh,IMP-1 inh-1,IMP-1 inh-2,VIM-2 FRET inh,TEM-1 counter,VIM-2 confirm 2
Cc1cc(NCCCn2ccnc2)n2c(nc3ccccc32)c1C#N,82,-,-,19,-,-,-,-,89
Cc1cc(C)c2c(c1)c1nnc(SCCN3CCOCC3)nc1n2C,23,.,.,-,-,-,-,-,31
Fc1ccc(-c2csc(Nc3ccccn3)n2)cc1,-,.,.,-,-,.,.,.,.
O=C(NCCCN1CCCCC1)c1ccc2c(c1)NC(=O)c1ccccc1S2,-,.,.,-,-,.,.,.,.
COc1cc(Nc2c3ccccc3nc3ccccc23)cc(OC)c1OC,-,.,.,?,-,.,.,.,.
COc1nc(NCCc2ccc(OC)c(OC)c2)nc(OC)n1,-,-,-,-,-,.,.,.,.
CCc1nc(NCCCn2ccnc2)c2oc3ccccc3c2n1,67,-,-,-,-,-,-,-,79
COc1cc(/C=C2/C(=O)NN(c3ccc(C)c(Cl)c3)C2=O)cc([N+](=O)[O-])c1O,-,.,.,-,-,.,.,.,.
CCOC(=O)c1sc(NC(=O)CSc2n[nH]c(-c3ccccc3)n2)c(C#N)c1C,-,-,-,-,-,.,.,.,.
COc1ccc(CCC(=O)NCC23CC4CC(CC(C4)C2)C3)cc1,-,.,.,-,-,.,.,.,.
CCOC(=O)c1[nH]c(C(=O)O)c(CCC(=O)OC)c1C,22,-,-,-,-,-,49,-,32
CCOC(=O)c1cnc2ccc(OC)cc2c1Nc1ccc(N2CCN(C)CC2)cc1,76,.,.,-,-,-,-,-,85
CCOc1ccc(Nc2cc(C)nc(-n3nc(C)cc3C)n2)cc1,17,-,-,-,-,-,-,-,43
CCN1C(=O)/C(=C\N2CCCc3ccccc32)SC1=S,-,-,-,-,-,.,.,.,.
CN(CC(=O)Nc1c(Cl)cccc1Cl)C(=O)C1CCN(C(=O)Nc2ccccc2)CC1,.,.,.,-,.,.,.,.,.
Cc1ccccc1-n1c(CSC(=N)N)nc2ccccc2c1=O,-,-,-,-,-,.,.,.,.
COc1ccc([N+](=O)[O-])cc1NC(=O)C(C)OC(=O)CSC(C)C(=O)Nc1cc(C)on1 (stereo not given),.,.,.,-,.,.,.,.,.
Cc1cc(NCCCN(C)C)n2c(nc3ccccc32)c1C#N,57,.,.,?,-,-,-,-,65
Cc1ccc2c(c1)c1nnc(SCC(=O)NC3CC3)nc1n2C,17,.,.,-,-,-,-,-,28
Cc1nc(NCCCN2CCOCC2)c2oc3ccccc3c2n1,29,-,.,-,-,-,-,-,35
CC(=O)NCCn1c(SCC(=O)c2ccccc2)nc2ccccc2c1=O,14,-,-,-,-,-,24,-,20
CC(C)CCOC(=O)C[N+](C)(C)CCOC1CC2CCC1(C)C2(C)C (stereo not given),-,-,-,-,-,.,.,.,.
COc1ccc2c(c1)[nH]c1c(=O)n(CCCn3ccnc3)cnc12,13.6,-,-,-,-,-,-,-,38.3
COc1ccc(Cc2nnc(NC(=O)C3CCCO3)s2)cc1OC (stereo not given),56,-,-,-,-,-,-,-,-
